Screening results from PubChem BioAssay.
Compounds with a hit are over-represented: about 2.4% of the library has one in this group of screens.
Cneo AK release: Cryptococcus neoformans lysis via adenylate kinase release; AID 651654; 0.2% of 360,000 active; C. neoformans lysis, adenylate kinase release luminescence, 4 h; normalised: neutral wells 0, clomiphene wells 100; lysis activity, % at 15 µM;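 active means mean lysis activity across replicates of at least 80%, whatever share of replicates individually reach that level; inactive means mean lysis activity below 80%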
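Test system: log-phase Cryptococcus neoformans yeast cells; Quantity: yeast cell density of 5 × 10^6 cells/mL; Buffer or medium: YPD; Doses: single compound concentration per well; Timing: 4 h at 37 °C static, read 1 h later; Measured by: AK luminescence; Read-out basis: lysis from increased AK signal; Control set: Clomiphene as positive control.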
Rtt109 HAT inh: inhibitors of Candida albicans Rtt109/Vps75 histone acetyltransferase. Q5AAJ8. purified Rtt109/Vps75, ThioGlo CoA-SH fluorescence, 4 h. inhibition, % at 34.9 µM. 0.16% of 330,000 active;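 active means inhibition of at least 50% in every replicate; inconclusive means best replicate reaches 50% inhibition but some replicates fall short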
Target sequence (Q5AAJ8 whole entry, looked up): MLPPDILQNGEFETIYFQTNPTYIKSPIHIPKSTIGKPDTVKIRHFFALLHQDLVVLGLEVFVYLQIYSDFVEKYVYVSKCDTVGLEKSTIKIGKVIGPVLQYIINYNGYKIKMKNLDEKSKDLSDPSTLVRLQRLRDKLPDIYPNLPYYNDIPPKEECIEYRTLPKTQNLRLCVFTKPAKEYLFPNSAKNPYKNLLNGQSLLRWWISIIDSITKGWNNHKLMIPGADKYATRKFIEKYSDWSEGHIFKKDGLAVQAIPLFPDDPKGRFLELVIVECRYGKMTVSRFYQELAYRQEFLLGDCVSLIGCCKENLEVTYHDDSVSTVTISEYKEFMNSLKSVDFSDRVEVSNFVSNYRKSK
GSIS activator: GLuc luminescence reporter in INS-1E cells, primary screen for activators of glucose-dependent secretion of insulin; INS-1E GLuc reporter insulin secretion, 2-3 h; activation, % at 16.6 µM; 0.61% of 370,000 active; AID 743287;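 active means lowest replicate activation of at least 40%, so every replicate reaches that level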;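 further: 0% = median of neutral control wells and 100% = median of IBMX positive control wells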
miR122 inh: inhibitors of miR-122 in Huh7 cells. 0.3% of 340,000 active. Huh7 miR-122 Renilla luciferase sensor, 48 h; neutral wells = 0, positive control = 100. activation (reporter increase), % at 12.5 µM;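 active means mean replicate activation score at least 90 and every replicate individually at or above 90; inconclusive means only one of the two criteria met; inactive means neither criterion met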;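 further: higher luciferase means less miR-122 activity so hits act as miR-122 inhibitors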
dFosB act: enhances mouse delta FosB homodimer DNA binding. P13346. purified delta FosB, TAMRA-CDK5 oligo fluorescence polarization; percent of positive-control signal above neutral wells. activation, % at 25 µM. 0.99% of 340,000 active. AID 493131;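 active means mean activation above about 17%, with every replicate also reaching it, limit read from the data, passing the limit was not always enough; inconclusive means only one of the two conditions met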
Env fusion inh: HIV envelope-mediated fusion inhibition | inhibition, % at 12.3 µM | 1.1% of 360,000 active | HeLa-JRFL Env/CEM21 cell fusion, luciferase;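 active means mean replicate inhibition score of at least 50 and every replicate individually at or above 50; inconclusive means only one of the two criteria met; inactive means mean below 50 and not all replicates reaching 50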;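 further: 0% = plate neutral controls and 100% = maraviroc near 300 nM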
* hit, by the source's call; u = inconclusive; x = no result shown; ! = a repeat was not active; [ ] = another dose, or the depositor's remark.

SMILES	Cneo AK release	Rtt109 HAT inh	GSIS activator	miR122 inh	dFosB act	Env fusion inh
CCCCn1c(SCC(=O)Nc2nnc(C(C)C)s2)nc2c1c(=O)n(C)c(=O)n2C	0	5	-20	-7	3	55*
Cc1noc(C)c1S(=O)(=O)N(C)C[C@@H]1OCCCC[C@H](C)Oc2ccc(NC(=O)Nc3ccc(C(F)(F)F)cc3)cc2C(=O)N([C@H](C)CO)C[C@H]1C	2	x	-15	-2[16.7 µM]	x	70*[16.7 µM]
COc1cccc(-c2ccc3c(c2)[C@@H]2[C@@H](CCN2S(=O)(=O)c2cccc(OC)c2)[C@H](CO)N3)c1	-2	x	2	-4[16.7 µM]	x	x
Cc1cccnc1NC(=O)CN1C(=O)COc2ccc(Cl)cc21	8	-5	10	5	5	21
Cc1ccc(-c2noc(CCC(=O)Nc3ccccc3C)n2)cc1	1	1	x	-32	2	-52
COc1cc(OC)c(S(=O)(=O)Nc2ccccc2N2CCCCC2)cc1NC(C)=O	x	1	-8	7	-6	-11
COc1ccc(N2CCN(C(=O)CNC(=O)Cc3ccccc3)CC2)cc1	1	53*	0	-7	-10	-8
COc1ccc(CN(C)C[C@H]2Oc3ccc(NC(=O)Nc4ccc(F)cc4)cc3CC(=O)N([C@H](C)CO)C[C@H]2C)cc1	0	x	-28	-8[16.7 µM]	x	x
O=C(C[C@H]1CC[C@H](NC(=O)c2cccc(F)c2)[C@H](CO)O1)NCCN1CCCC1	25	x	3	2[16.7 µM]	x	7[16.7 µM]
Cc1cccc(C2(c3cccc(C)c3)CC2C(=O)Nc2ccc([N+](=O)[O-])cc2O)c1 (stereo not given)	x	9	-5	x	7	75*
Cc1ccc(-c2[nH]ncc2CNCCc2cnn(-c3ccccc3)c2)cc1C	4	-5	1	-9	7	66*
C[C@@H]1CN([C@@H](C)CO)C(=O)Cc2cc(NS(=O)(=O)c3ccccc3)ccc2O[C@@H]1CN(C)Cc1ccc(Cl)c(Cl)c1	85*	x	-6	3[16.7 µM]	x	13[16.7 µM]
CCOC(=O)N1CCN(C(=O)COc2cccc3c2CCN(CC)C3=O)CC1	-1	-1	6	-5	-3	16
C[C@H]1CCCCO[C@@H](CN(C)Cc2ccc(C(F)(F)F)cc2)[C@@H](C)CN([C@@H](C)CO)C(=O)c2cc(NC(=O)Nc3ccc4c(c3)OCO4)ccc2O1	-4	x	1	-6[16.7 µM]	x	86*[16.7 µM]
CSc1c(CC(=O)NCCCO)n(Cc2ccccc2)c2ccccc12	3	17	7	6	-1	6
CN(C)CCNc1ncnc2c1sc1nc(-c3ccccc3)c3c(c12)CCCC3	0	5	193*	-35	-33	2
O=C(C[C@@H]1C=C[C@H](NC(=O)Nc2ccccc2F)[C@@H](CO)O1)NCc1ccc(-c2ccccc2)cc1	0	x	14	17[16.7 µM]	x	8[16.7 µM]
COc1cc(-c2cc(OC)c(O)c(OC)c2)cc(OC)c1O	0	-5	7	x	1	78*
COc1ccc2c3c(n(C)c2c1)[C@@H](CO)N(C(=O)C1CCOCC1)CC31CCN(Cc2cccc(F)c2)CC1	x	x	-24	x	x	70*[16.7 µM]
O=C1O[C@@H](Cc2ccccc2)[C@H]2[C@@H]3C=CCCC=C3CN2C12CCCC2	-6	x	x	x	x	-13[16.7 µM]
C[C@H](CO)N1C[C@H](C)[C@H](CN(C)C(=O)NC2CCCCC2)OCCCC[C@H](C)Oc2ccc(NC(=O)C3CCCCC3)cc2C1=O	104*	x	-21	-2[16.7 µM]	x	-78[16.7 µM]
C[C@H]1CN([C@@H](C)CO)C(=O)c2cc(Br)cnc2O[C@H]1CN(C)Cc1ccncc1	-1	x	25	5[16.7 µM]	x	-17[16.7 µM]
CCn1nc2cc(C(=O)NCc3cc(C(F)(F)F)cc(C(F)(F)F)c3)ccc2c1OC	-3	5	4	-7	-9	-15
CCCNC(=O)[C@@]1(Sc2ccc(C)cc2)CC(=O)N(C2CCCCC2)[C@@H]1c1ccc(CO)cc1I	6	x	x	x	x	11[16.7 µM]
O=C(CC(F)(F)F)N1C[C@@H]2[C@H](c3ccccc31)[C@@H](CO)N2C(=O)c1cccnc1	-1	x	9	-9[16.7 µM]	x	x
COc1cccc(OC)c1C(=O)Nc1cccc(-c2ccc(N3CCOCC3)nn2)c1	-10	52*	-9	-3	-9	-6
C[C@H](CO)N1C[C@H](C)[C@@H](CN(C)Cc2ccc(C(F)(F)F)cc2)OCCCC[C@H](C)Oc2ccc(NC(=O)Cc3ccccc3)cc2C1=O	-2	x	-1	7[16.7 µM]	x	40[16.7 µM]
COc1ccc(NC(=O)Nc2ccc3c(c2)CC(=O)N([C@@H](C)CO)C[C@@H](C)[C@H](CN(C)Cc2ccc(C(F)(F)F)cc2)O3)cc1	0	x	-8	-8[16.7 µM]	x	61*[16.7 µM]
